# According to ChEMBL document CHEMBL3244396, “Synthesis and antileukemic activity of 5-substituted 2,3-dihydro-6,7-bis(hydroxymethyl)-1H-pyrrolizine diesters” (J Med Chem, 1977):
# Tests used:
# [1] = tested on: L1210; test: Antileukemic activity against mouse L1210 cells allografted in female BDF1 mouse assessed as host mean survival time at 50 mg/kg, ip administered daily for 9 days as Klucel suspension starting 24 hrs after tumor inoculation relative to control; type: functional; details: route intraperitoneal
# Summary of the method: (§1)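 L1210 leukemia given as an ascitic fluid cell inoculum, ip, to mice of the strain and sex in each line. Test material was given ip for nine daily doses starting 24 h after inoculation, in a Klucel (hydroxypropylcellulose) suspension. Read-out is mean survival time as %T/C versus controls, with >125 taken as significant.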
# [2] = tested on: Mus musculus; test: Toxicity in female BDF1 mouse allografted with mouse L1210 cells assessed as animal survival at 200 mg/kg, ip administered daily for 9 days as Klucel suspension starting 24 hrs after tumor inoculation measured on fifth day; type: organism-based; design: dose 200 mg/kg, route intraperitoneal; details: in vivo
# Summary of the method: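 L1210 leukemia passaged as ascitic fluid and inoculated ip. Test agent given ip as a Klucel (hydroxypropylcellulose) suspension, nine daily doses starting 24 h after tumor inoculation. Acute toxicity read as toxicity-day survivors per group (out of 6), recorded on day 5. Animal weight difference T − C was also recorded. Follows NCI screening protocols.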
# [3] = tested on: P388; test: Antitumor activity against mouse P388 cells allografted in female BDF1 mouse assessed as disease cures by measuring 30-days host survival at 25 mg/kg, ip administered daily for 9 days as Klucel suspension starting 24 hrs after tumor inoculation relative to control; type: functional; details: route intraperitoneal
# Summary of the method: (§2)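 P388 leukemia given as an ascitic fluid cell inoculum, ip, to mice of the strain and sex in each line. Nine daily ip doses were given in a Klucel (hydroxypropylcellulose) suspension, starting 24 h after inoculation. Read-out is median survival time as %T/C, with >125 taken as significant; a "cure" means 30-day survival.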
# [4] = tested on: L1210; test: Antileukemic activity against mouse L1210 cells allografted in female BDF1 mouse assessed as change in body weight at 50 mg/kg, ip administered daily for 9 days as Klucel suspension starting 24 hrs after tumor inoculation; type: functional; details: route intraperitoneal
# Summary of the method: (§3)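 Ascitic fluid carrying L1210 cells was inoculated ip. Compound was given ip as a Klucel (hydroxypropylcellulose) suspension in nine daily doses, starting 24 h after inoculation. Body-weight difference (treated minus control) was recorded on day 5. Survival was scored as %T/C of mean survival time.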
# [5] = tested on: P388; test: Antitumor activity against mouse P388 cells allografted in female CDF1 mouse assessed as change in body weight at 200 mg/kg, ip administered daily for 9 days as Klucel suspension starting 24 hrs after tumor inoculation; type: functional; details: route intraperitoneal
# Summary of the method: (§4)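 Ascitic fluid carrying P388 cells was inoculated ip. Compound was given ip in nine daily doses, starting 24 h after inoculation, in Klucel (hydroxypropylcellulose) suspension or in saline with Tween-80. Body-weight difference (treated minus control) was recorded on day 5. Survival was scored as %T/C of median survival time, and 30-day survival counted as cure.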
# [6] = tested on: P388; test: Antitumor activity against mouse P388 cells allografted in female BDF1 mouse assessed as change in body weight at 25 mg/kg, ip administered daily for 9 days as Klucel suspension starting 24 hrs after tumor inoculation; type: functional; details: route intraperitoneal; summary of the method: as §4
# [7] = tested on: Mus musculus; test: Toxicity in female BDF1 mouse allografted with mouse P388 cells assessed as animal survival at 12.5 mg/kg, ip administered daily for 9 days as Klucel suspension starting 24 hrs after tumor inoculation; type: organism-based; design: dose 12.5 mg/kg, route intraperitoneal; details: in vivo
# Summary of the method: (§5)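 P-388 leukemia ascitic fluid inoculated ip. Compound given ip as a suspension in Klucel (hydroxypropylcellulose), once daily for nine doses beginning 24 h post-inoculation. Acute toxicity assessed as toxicity-day survivors per group. Survival was followed up to 30 days, with 30-day survival counted as "cure". Follows NCI screening protocols.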
# [8] = tested on: P388; test: Antitumor activity against mouse P388 cells allografted in female CDF1 mouse assessed as disease cures by measuring 30-days host survival at 3.13 mg/kg, ip administered daily for 9 days as Klucel suspension starting 24 hrs after tumor inoculation relative to control; type: functional; details: route intraperitoneal; summary of the method: as §2
# [9] = tested on: P388; test: Antitumor activity against mouse P388 cells allografted in female CDF1 mouse assessed as change in body weight at 3.13 mg/kg, ip administered daily for 9 days as Klucel suspension starting 24 hrs after tumor inoculation; type: functional; details: route intraperitoneal; summary of the method: as §4
# [10] = tested on: L1210; test: Antileukemic activity against mouse L1210 cells allografted in female BDF1 mouse assessed as change in body weight at 100 mg/kg, ip administered daily for 9 days as Klucel suspension starting 24 hrs after tumor inoculation; type: functional; details: route intraperitoneal; summary of the method: as §3
# [11] = tested on: Mus musculus; test: Toxicity in female CDF1 mouse allografted with mouse P388 cells assessed as animal survival at 3.13 mg/kg, ip administered daily for 9 days as Klucel suspension starting 24 hrs after tumor inoculation; type: organism-based; design: dose 3.13 mg/kg, route intraperitoneal; details: in vivo; summary of the method: as §5
# [12] = tested on: Mus musculus; test: Toxicity in female CDF1 mouse allografted with mouse P388 cells assessed as animal survival at 50 mg/kg, ip administered daily for 9 days as Klucel suspension starting 24 hrs after tumor inoculation; type: organism-based; design: dose 50 mg/kg, route intraperitoneal; details: in vivo; summary of the method: as §5
# [13] = tested on: P388; test: Antitumor activity against mouse P388 cells allografted in female BDF1 mouse assessed as change in body weight at 12.5 mg/kg, ip administered daily for 9 days as Klucel suspension starting 24 hrs after tumor inoculation; type: functional; details: route intraperitoneal; summary of the method: as §4
# [14] = tested on: P388; test: Antitumor activity against mouse P388 cells allografted in female CDF1 mouse assessed as disease cures by measuring 30-days host survival at 6.25 mg/kg, ip administered daily for 9 days as Klucel suspension starting 24 hrs after tumor inoculation relative to control; type: functional; details: route intraperitoneal; summary of the method: as §2
# [15] = tested on: L1210; test: Antileukemic activity against mouse L1210 cells allografted in female BDF1 mouse assessed as host mean survival time at 100 mg/kg, ip administered daily for 9 days as Klucel suspension starting 24 hrs after tumor inoculation relative to control; type: functional; details: route intraperitoneal; summary of the method: as §1
# [16] = tested on: Mus musculus; test: Toxicity in female CDF1 mouse allografted with mouse P388 cells assessed as animal survival at 6.25 mg/kg, ip administered daily for 9 days as Klucel suspension starting 24 hrs after tumor inoculation; type: organism-based; design: dose 6.25 mg/kg, route intraperitoneal; details: in vivo; summary of the method: as §5
# [17] = tested on: Mus musculus; test: Toxicity in female BDF1 mouse allografted with mouse P388 cells assessed as animal survival at 25 mg/kg, ip administered daily for 9 days as Klucel suspension starting 24 hrs after tumor inoculation; type: organism-based; design: dose 25 mg/kg, route intraperitoneal; details: in vivo; summary of the method: as §5
# [18] = tested on: P388; test: Antitumor activity against mouse P388 cells allografted in female BDF1 mouse assessed as disease cures by measuring 30-days host survival at 12.5 mg/kg, ip administered daily for 9 days as Klucel suspension starting 24 hrs after tumor inoculation relative to control; type: functional; details: route intraperitoneal; summary of the method: as §2
# [19] = Cytotoxicity against human 9KB cells treated as ethanol solution; type: functional; details: read-out: ED50 (the source's name)
# Summary of the method: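 Compound applied as an ethanol solution; activity read out as ED50 under the general screening protocol.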
# [20] = tested on: L1210; test: Antileukemic activity against mouse L1210 cells allografted in female BDF1 mouse assessed as change in body weight at 200 mg/kg, ip administered daily for 9 days as Klucel suspension starting 24 hrs after tumor inoculation; type: functional; details: route intraperitoneal; summary of the method: as §3
# [21] = tested on: Mus musculus; test: Toxicity in female BDF1 mouse allografted with mouse L1210 cells assessed as animal survival at 100 mg/kg, ip administered daily for 9 days as Klucel suspension starting 24 hrs after tumor inoculation measured on fifth day; type: organism-based; design: dose 100 mg/kg, route intraperitoneal; details: in vivo
# Summary of the method: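 Female BDF1 mice bearing ip ascitic L1210 inoculum got nine daily ip doses in a Klucel suspension, starting 24 h after tumor inoculation. Toxicity was scored as toxicity-day survivors out of the group, recorded on the fifth day. Animal weight difference (T − C) was also tabulated.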
# [22] = tested on: P388; test: Antitumor activity against mouse P388 cells allografted in female CDF1 mouse assessed as disease cures by measuring 30-days host survival at 50 mg/kg, ip administered daily for 9 days as Klucel suspension starting 24 hrs after tumor inoculation relative to control; type: functional; details: route intraperitoneal; summary of the method: as §2
# [23] = tested on: P388; test: Antitumor activity against mouse P388 cells allografted in female CDF1 mouse assessed as change in body weight at 6.25 mg/kg, ip administered daily for 9 days as Klucel suspension starting 24 hrs after tumor inoculation; type: functional; details: route intraperitoneal; summary of the method: as §4
# [24] = tested on: P388; test: Antitumor activity against mouse P388 cells allografted in female CDF1 mouse assessed as change in body weight at 100 mg/kg, ip administered daily for 9 days as Klucel suspension starting 24 hrs after tumor inoculation; type: functional; details: route intraperitoneal; summary of the method: as §4
# [25] = tested on: P388; test: Antitumor activity against mouse P388 cells allografted in female CDF1 mouse assessed as change in body weight at 50 mg/kg, ip administered daily for 9 days as Klucel suspension starting 24 hrs after tumor inoculation; type: functional; details: route intraperitoneal; summary of the method: as §4
smiles,measurement,setting,value
CNC(=O)OCc1c(COC(=O)NC)c(-c2ccc(Cl)cc2)n2c1CCC2,T/C,[1],112%
same,Activity,[2],Toxic
same,T/C,[3],135%
same,Activity,[4],-2.6 g
same,Activity,[5],0.5 g
same,Activity,[6],-0.8 g
same,Activity,[7],Non-toxic
same,T/C,[8],127%
same,Activity,[9],-0.6 g
same,Activity,[10],-3.8 g
same,Activity,[11],Non-toxic
same,Activity,[12],Non-toxic
same,Activity,[13],-0.2 g
same,T/C,[14],150%
same,T/C,[15],107%
same,Activity,[16],Non-toxic
same,Activity,[17],Non-toxic
same,T/C,[18],129%
same,EC50,[19],2.3 µg/mL
same,Activity,[20],-2.8 g
same,Activity,[21],Non-toxic
same,T/C,[22],104%
same,Activity,[23],0.2 g
same,Activity,[24],-0.9 g
same,Activity,[25],-2.5 g
